In ChEMBL document CHEMBL1157618, “Noncovalent tripeptidyl benzyl- and cyclohexyl-amine inhibitors of the cysteine protease caspase-1” (J Med Chem, 2010):

What follows are molecules tested against Caspase-8 (Homo sapiens, UniProt Q14790) (assay: Inhibition of caspase 8).
Chain of Caspase-8 (Q14790 217-374 limits assumed): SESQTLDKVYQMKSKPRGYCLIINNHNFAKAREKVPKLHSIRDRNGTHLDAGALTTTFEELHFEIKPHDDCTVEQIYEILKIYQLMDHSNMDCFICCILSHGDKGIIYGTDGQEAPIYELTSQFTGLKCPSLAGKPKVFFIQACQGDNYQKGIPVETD
Chain of Caspase-8 (Q14790 385-479 limits assumed): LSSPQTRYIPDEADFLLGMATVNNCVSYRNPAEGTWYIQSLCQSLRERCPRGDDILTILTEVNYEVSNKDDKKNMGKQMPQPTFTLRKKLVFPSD

How did the IC50 turn out when `CC(C)[C@H](NC(=O)c1ccc2ccccc2c1)C(=O)N[C@@H](C)C(=O)N[C@H](CNCc1ccccc1O)CC(=O)O` was run?
The IC50 was 100000 nM.

The molecules below were run against T1, Caspase-1 (Homo sapiens, UniProt P29466) (assay: Inhibition of human recombinant caspase 1).
T1 sequence (P29466 whole entry): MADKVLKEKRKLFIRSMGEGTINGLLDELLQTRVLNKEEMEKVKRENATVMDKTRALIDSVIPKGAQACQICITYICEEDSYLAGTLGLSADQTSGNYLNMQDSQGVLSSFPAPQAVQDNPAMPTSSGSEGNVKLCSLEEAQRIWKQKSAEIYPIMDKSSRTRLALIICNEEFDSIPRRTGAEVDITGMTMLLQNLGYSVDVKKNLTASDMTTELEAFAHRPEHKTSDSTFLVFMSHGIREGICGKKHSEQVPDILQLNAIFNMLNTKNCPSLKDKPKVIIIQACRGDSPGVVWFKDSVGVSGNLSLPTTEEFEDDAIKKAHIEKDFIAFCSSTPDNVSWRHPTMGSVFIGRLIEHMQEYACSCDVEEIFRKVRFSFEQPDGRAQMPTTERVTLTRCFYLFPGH
Method in brief: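 Recombinant human caspase-1 stored at -80 °C as aliquots and used at 1:20 dilution; enzyme preincubated with inhibitor (Ki determinations). Substrate Ac-Trp-Glu-His-Asp-AMC, 5 μM final. AMC release followed kinetically, excitation 380 nm, emission 460 nm.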

Which Ki does the source give for `CC(C)[C@H](NC(=O)c1ccc2ccccc2c1)C(=O)N[C@@H](C)C(=O)N[C@H](CNC1CCCCC1)CC(=O)O` here?
The Ki was 945 nM.

For `CC(C)[C@H](NC(=O)c1ccc2ccccc2c1)C(=O)N[C@@H](C)C(=O)N[C@H](C=O)CC(=O)O`, which IC50 is on record?
Its IC50 is 0.2 nM.

For `CC(C)[C@H](NC(=O)c1ccc2ccccc2c1)C(=O)N[C@@H](C)C(=O)N[C@@H](CC(=O)O)CN(C)Cc1ccccc1`, which Ki is on record?
Its Ki is 1890 nM.

With `CC(C)[C@H](NC(=O)c1ccc2ccccc2c1)C(=O)N[C@@H](C)C(=O)N[C@H](CNCc1ccccc1O)CC(=O)O` as the molecule, how does the Ki read?
The Ki was 47 nM.

With `COc1ccccc1CNC[C@H](CC(=O)O)NC(=O)[C@H](C)NC(=O)[C@@H](NC(=O)c1ccc2ccccc2c1)C(C)C` as the molecule, how does the Ki read?
Its Ki is 965 nM.

For `CC(C)[C@H](NC(=O)c1ccc2ccccc2c1)C(=O)N[C@@H](C)C(=O)N[C@H](CCCc1ccccc1)CC(=O)O`, which Ki is on record?
Its Ki is > 50000 nM.

How did the Ki turn out when `CC(C)[C@H](NC(=O)c1ccc2ccccc2c1)C(=O)N[C@@H](C)C(=O)N[C@H](CNCc1ccccc1F)CC(=O)O` was run?
Its Ki is 1200 nM.

`CC(C)[C@H](NC(=O)c1ccc2ccccc2c1)C(=O)N[C@@H](C)C(=O)N[C@H](CNCc1ccc(O)cc1)CC(=O)O` was tested. Which Ki did it give?
Its Ki is 1370 nM.

Which Ki does the source give for `CC(C)[C@H](NC(=O)c1ccc2ccccc2c1)C(=O)N[C@@H](C)C(=O)N[C@H](CNCc1ccccc1)CC(=O)O` here?
Its Ki is 600 nM.

Which Ki does the source give for `CC(C)[C@H](NC(=O)c1ccc2ccccc2c1)C(=O)N[C@@H](C)C(=O)N[C@H](CNCc1ccc2c(c1)OCO2)CC(=O)O` here?
The Ki was 209 nM.

For `CC(C)[C@H](NC(=O)c1ccc2ccccc2c1)C(=O)N[C@@H](C)C(=O)N[C@H](CNCc1ccc(C(N)=O)cc1)CC(=O)O`, which Ki is on record?
The Ki was 1820 nM.

With `CC(C)[C@H](NC(=O)c1ccc2ccccc2c1)C(=O)N[C@@H](C)C(=O)N[C@@H](CC(=O)O)CN(C)C1CCCCC1` as the molecule, how does the Ki read?
Its Ki is 128 nM.
